{"source": "paper PMC8213225", "about": "(Science Advances, 2021)", "key": {"[1]": {"test_system": "53BP1 FFR polyubiquitination", "assay": "In vivo ubiquitination assay of 53BP1 FFR", "format": "cell-based", "details": "CPT treatment, fig. S2H"}, "[2]": {"test_system": "53BP1 polyubiquitination", "assay": "In vivo ubiquitination assay of 53BP1", "format": "cell-based", "details": "CPT treatment, fig. S2E"}, "[3]": {"test_system": "SPOP-53BP1 interaction", "assay": "Co-IP of SPOP-53BP1 interaction after DNA damage", "format": "cell-based", "details": "DNA damage by CPT"}, "[4]": {"test_system": "BPH1 cells", "assay": "Karyotype analysis, chromosome breaks", "format": "cell-based", "details": "SPOP F133V-expressing BPH1 cells, CPT 1 μM for 24 hours; largely reversed by 53BP1 co-KO"}, "[5]": {"test_system": "L3MBTL1", "assay": "Immunodepletion of PC-3 lysate with L3MBTL1 antibody", "format": "binding", "details": "IR 4 Gy, 1 hour, immunodepleted five times", "procedure,_shortened": "(§1)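 PC-3 cells were grown in RPMI with 10% FBS, irradiated (4 Gy), and lysed 1 h later. Lysate was immunodepleted five times with antibody to L3MBTL1 or to 53BP1, with preimmune sera as control. Read-out was Western blot: SDS-PAGE, transfer to nitrocellulose, blocking in TBS (pH 7.4) with 5% nonfat milk and 0.1% Tween 20, primary antibody overnight at 4°C, secondary 1 h at room temperature.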"}, "[6]": {"test_system": "53BP1", "assay": "Immunodepletion of PC-3 lysate with 53BP1 antibody", "format": "binding", "details": "IR 4 Gy, 1 hour, immunodepleted five times", "procedure,_shortened": "as §1"}, "[7]": {"test_system": "SPOP-53BP1 interaction", "assay": "Co-IP of SPOP-53BP1 interaction in 293T cells with kinase inhibitors and IR", "format": "cell-based", "details": "IR for 1 hour", "procedure,_shortened": "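293T cells (DMEM, 10% FBS) transiently transfected with tagged constructs by lipofection, pretreated with kinase inhibitors (DMSO vehicle), then irradiated and harvested 1 h later. Lysed in BC100 buffer 24 h post-transfection; FLAG-tagged proteins pulled down on anti-FLAG M2 agarose, HA-tagged with anti-HA plus protein A/G beads, overnight at 4°C. Immunoblot on nitrocellulose with ECL detection.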"}, "[8]": {"molecular_target": "SPOP MATH domain (residues 28 to 164) D140G (human, UniProt O43791 28-164, D140G)", "sequence (O43791 28-164 D140G)": "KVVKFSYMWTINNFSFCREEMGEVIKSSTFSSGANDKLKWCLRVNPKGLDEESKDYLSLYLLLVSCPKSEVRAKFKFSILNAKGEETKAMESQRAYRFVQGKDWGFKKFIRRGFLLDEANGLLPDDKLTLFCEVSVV", "assay": "crystal structure"}}}
{"molecule": "CC[C@@]1(O)C(=O)OCc2c1cc1n(c2=O)Cc2cc3ccccc3nc2-1", "note": "[CPT, camptothecin]", "values": [{"measurement": "effect on SPOP-increased 53BP1 FFR polyubiquitination", "setting": "[1]", "value": "this effect was enhanced by CPT treatment"}, {"measurement": "effect on SPOP-induced polyubiquitination of 53BP1", "setting": "[2]", "value": "enhanced SPOP-induced polyubiquitination of 53BP1"}, {"measurement": "effect on SPOP-53BP1 interaction", "setting": "[3]", "value": "markedly enhanced"}, {"measurement": "number of intrachromosomal breaks per cell", "setting": "[4]", "value": "marked increase in the number of intrachromosomal breaks per cell"}]}
{"molecule": "NPL4: valosin-containing protein/p97 cofactor NPL4", "values": [{"measurement": "fraction of NPL4 bound to L3MBTL1", "setting": "[5]", "value": "approximately 33%"}, {"measurement": "fraction of NPL4 bound to 53BP1", "setting": "[6]", "value": "approximately 10%"}]}
{"molecule": "O=c1cc(-c2cccc3c2Sc2ccccc2S3)oc(N2CCOCC2)c1", "note": "[ATM kinase inhibitor]", "values": [{"measurement": "effect on SPOP-53BP1 interaction", "setting": "[7]", "value": "attenuated the SPOP-53BP1 interaction"}]}
{"molecule": "PATPTASSSSSTTPT (peptide, UniProt Q12888 1636-1650, looked up)", "note": "[53BP1 SBM synthetic peptide (residues 1636 to 1650)]", "values": [{"measurement": "binding result", "setting": "[8]", "value": "binds"}]}
